Experimental data reported in ChEMBL document CHEMBL1124233, “Clofazimine analogues active against a clofazimine-resistant organism” (J Med Chem, 1988).

What was measured:
Format in all cases: functional, organism-based
[1] = system: Mycolicibacterium smegmatis; assay: 100% inhibition of growth of clofazimine resistant Mycobacterium smegmatis 607 strain in vitro
Procedure, shortened: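 Strain: 20× step-up clofazimine-resistant mutant of M. smegmatis ATCC607. 10^5 viable cells inoculated into modified Kirchner's medium with 0.5% Tween 80. Drugs were added in DMSO (2% final in all tubes). Roller tubes were incubated at 37 °C for 72 h. Growth was read as optical transmission in a spectrophotometer.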

[2] = system: Mycolicibacterium smegmatis; assay: Concentration for 100% inhibition of growth of dapsone sensitive Mycobacterium smegmatis 607 strain in vitro
Procedure, shortened: (§1)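 M. smegmatis ATCC607-derived strains (one of three used, including a dapsone-sensitive one) were grown in modified Kirchner's medium with 0.5% Tween 80, inoculated with 10^5 viable cells. Drugs were added in DMSO (2% final). Roller tubes were incubated at 37 °C for 72 h. Growth was read as spectrophotometric transmission.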

[3] = system: Mycolicibacterium smegmatis; assay: 100% inhibition of growth of rifampicin resistant Mycobacterium smegmatis 607 strain in vitro; procedure, shortened: as §1

Compound | Concentration [1] [µg/mL] | Concentration [2] [µg/mL] | Concentration [3] [µg/mL]
Clc1ccc(Nc2cc3nc4ccccc4n(-c4ccc(Cl)cc4)c-3c/c2=N\CCCNC2CCCCC2)cc1 | 1 | 0.2 | 0.2
Clc1ccc2c(c1)nc1cc(Nc3ccccc3)/c(=N/CCN3CCOCC3)cc-1n2-c1ccccc1 | 50 | 1 | 1.5
Clc1ccc2c(c1)nc1cc(Nc3ccccc3)/c(=N/C3CCCCC3)cc-1n2-c1ccccc1 | 20 | 3 | 0.6
CC(C/N=c1\cc2n(-c3ccc(Cl)cc3)c3ccccc3nc-2cc1Nc1ccc(Cl)cc1)N(C)C (stereo not drawn) | 16 | 1.2 | 6
COC(C/N=c1\cc2n(-c3ccccc3)c3ccccc3nc-2cc1Nc1ccccc1)OC | 100 | 4 | 4
CCCC/N=c1\cc2n(-c3ccc(Cl)cc3)c3ccccc3nc-2cc1Nc1ccc(Cl)cc1 | 100 | 3 | 3
c1ccc(Nc2cc3nc4ccccc4n(-c4ccccc4)c-3c/c2=N\CCN2CCOCC2)cc1 | 10 | 2 | 2
Clc1ccc(Nc2cc3nc4ccccc4n(-c4ccc(Cl)cc4)c-3c/c2=N\CCN2CCOCC2)cc1 | 20 | 1 | 1
CC(C)C/N=c1\cc2n(-c3ccccc3)c3ccccc3nc-2cc1Nc1ccccc1 | 20 | 2 | 3
OCCNCC/N=c1\cc2n(-c3ccccc3)c3ccccc3nc-2cc1Nc1ccccc1 | 10 | 5 | 6
c1ccc(Nc2cc3nc4ccccc4n(-c4ccccc4)c-3c/c2=N\CCN2CCCCC2)cc1 | 2 | 0.4 | 0.4
CC(C)C/N=c1\cc2n(-c3ccccc3)c3ccc(Cl)cc3nc-2cc1Nc1ccccc1 | 100 | 2 | 3
OCC/N=c1\cc2n(-c3ccc(Cl)cc3)c3ccccc3nc-2cc1Nc1ccc(Cl)cc1 | 20 | 2 | 2
c1ccc(Nc2cc3nc4ccccc4n(-c4ccccc4)c-3c/c2=N\CCN2CCNCC2)cc1 | 1 | 0.4 | 0.4
c1ccc(Nc2cc3nc4ccccc4n(-c4ccccc4)c-3c/c2=N\CCCN2CCCCC2)cc1 | 1 | 0.3 | 0.3
CCN(CC)CCCC(C)/N=c1\cc2n(-c3ccc(Cl)cc3)c3ccccc3nc-2cc1Nc1ccc(Cl)cc1 (stereo not drawn) | 2 | 0.2 | 0.2
COC(C/N=c1\cc2n(-c3ccc(Cl)cc3)c3ccccc3nc-2cc1Nc1ccc(Cl)cc1)OC | 60 | 4 | 5
C/N=c1\cc2n(-c3ccc(Cl)cc3)c3ccccc3nc-2cc1Nc1ccc(Cl)cc1 | 100 | 2 | 2
c1ccc(Nc2cc3nc4ccccc4n(-c4ccccc4)c-3c/c2=N\CCCNC2CCCCC2)cc1 | 0.6 | 0.2 | 0.2

Compound | Concentration [1] [µg/mL] | Concentration [2] [µg/mL] | Concentration [3] [µg/mL]
CC(CN(C)C)/N=c1\cc2n(-c3ccc(Cl)cc3)c3ccccc3nc-2cc1Nc1ccc(Cl)cc1 (stereo not drawn) | 16 | 0.8 | 1.2
CC1(C)CC(/N=c2\cc3n(-c4ccc(Cl)cc4)c4ccccc4nc-3cc2Nc2ccc(Cl)cc2)CC(C)(C)N1 | 2 | 0.2 | 0.5
CCN1CCCC1C/N=c1\cc2n(-c3ccccc3)c3ccccc3nc-2cc1Nc1ccccc1 (stereo not drawn) | 6 | 0.5 | 0.4
CC(C)NCCC/N=c1\cc2n(-c3ccc(Cl)cc3)c3ccccc3nc-2cc1Nc1ccc(Cl)cc1 | 2 | 0.3 | 0.2
OC1CCC(/N=c2\cc3n(-c4ccc(Cl)cc4)c4ccccc4nc-3cc2Nc2ccc(Cl)cc2)CC1 (stereo not drawn) | 30 | 2 | 4
Clc1ccc(Nc2cc3nc4ccccc4n(-c4ccc(Cl)cc4)c-3c/c2=N\CCCN2CCCC2)cc1 | 0.8 | 0.3 | 0.3
CCN1CCCC(/N=c2\cc3n(-c4ccc(Cl)cc4)c4ccccc4nc-3cc2Nc2ccc(Cl)cc2)C1 (stereo not drawn) | 8 | 0.5 | 0.5
CC1CCC(/N=c2\cc3n(-c4ccc(Cl)cc4)c4ccccc4nc-3cc2Nc2ccc(Cl)cc2)CC1 (stereo not drawn) | 25 | 7.5 | 7.5
CCC(CO)/N=c1\cc2n(-c3ccc(Cl)cc3)c3ccccc3nc-2cc1Nc1ccc(Cl)cc1 (stereo not drawn) | 100 | 2 | 10
CCOc1ccc(Nc2cc3nc4ccccc4n(-c4ccc(OCC)cc4)c-3c/c2=N\CCN(CC)CC)cc1 | 5 | 1 | 1
OCCC/N=c1\cc2n(-c3ccc(Cl)cc3)c3ccccc3nc-2cc1Nc1ccc(Cl)cc1 | 10 | 2 | 2
CN1CCN(CCC/N=c2\cc3n(-c4ccc(Cl)cc4)c4ccccc4nc-3cc2Nc2ccc(Cl)cc2)CC1 | 1 | 0.3 | 0.3
Cc1ccc(Nc2cc3nc4ccccc4n(-c4ccc(C)cc4)c-3c/c2=N\C2CCCCC2)cc1 | 100 | 8 | 8
CCN(CC)CCCC(C)/N=c1\cc2n(-c3ccccc3)c3ccccc3nc-2cc1Nc1ccccc1 (stereo not drawn) | 2 | 0.3 | 0.4
CCN(CC)CCC/N=c1\cc2n(-c3ccc(Cl)cc3)c3ccccc3nc-2cc1Nc1ccc(Cl)cc1 | 1 | 0.2 | 0.2
OCC/N=c1\cc2n(-c3ccccc3)c3ccc(Cl)cc3nc-2cc1Nc1ccccc1 | 100 | 2 | 4
CCN1CCCC(/N=c2\cc3n(-c4ccccc4)c4ccccc4nc-3cc2Nc2ccccc2)C1 (stereo not drawn) | 6 | 0.4 | 0.6
CCN(CC)CC/N=c1\cc2n(-c3ccccc3)c3ccccc3nc-2cc1Nc1ccccc1 | 6 | 0.6 | 0.8
Clc1ccc(Nc2cc3nc4ccccc4n(-c4ccc(Cl)cc4)c-3c/c2=N\CC2CCNCC2)cc1 | 0.6 | 0.2 | 0.2

Compound | Concentration [1] [µg/mL] | Concentration [2] [µg/mL] | Concentration [3] [µg/mL]
Clc1ccc(Nc2cc3nc4ccccc4n(-c4ccc(Cl)cc4)c-3c/c2=N\CCN2CCCC2)cc1 | 10 | 0.5 | 0.5
c1ccc(Nc2cc3nc4ccccc4n(-c4ccccc4)c-3c/c2=N\CCCN2CCCC2)cc1 | 0.6 | 0.2 | 0.2
c1ccc(Nc2cc3nc4ccccc4n(-c4ccccc4)c-3c/c2=N\CCCN2CCOCC2)cc1 | 6 | 1 | 0.8
CCCCN(CCCC)CCC/N=c1\cc2n(-c3ccc(Cl)cc3)c3ccccc3nc-2cc1Nc1ccc(Cl)cc1 | 12 | 0.4 | 0.8
NCCCCCC/N=c1\cc2n(-c3ccc(Cl)cc3)c3ccccc3nc-2cc1Nc1ccc(Cl)cc1 | 2 | 0.3 | 0.8
CC1CCCCN1CCC/N=c1\cc2n(-c3ccccc3)c3ccccc3nc-2cc1Nc1ccccc1 (stereo not drawn) | 2 | 0.3 | 0.3
OCCC/N=c1\cc2n(-c3ccccc3)c3ccccc3nc-2cc1Nc1ccccc1 | 20 | 4 | 8
Cc1ccc(Nc2cc3nc4ccccc4n(-c4ccc(C)cc4)c-3c/c2=N\CC2CCNCC2)cc1 | 0.4 | 0.2 | 0.3
CCOc1ccc(Nc2cc3nc4ccccc4n(-c4ccc(OCC)cc4)c-3c/c2=N\CCO)cc1 | 20 | 5 | 10
Clc1ccc(Nc2cc3nc4ccccc4n(-c4ccc(Cl)cc4)c-3c/c2=N\C2CCCC2)cc1 | 20 | 3 | 3
CC(C)/N=c1\cc2n(-c3ccccc3)c3ccccc3nc-2cc1Nc1ccccc1 | 100 | 2 | 3
Clc1ccc(Nc2cc3nc4ccccc4n(-c4ccc(Cl)cc4)c-3c/c2=N\CCCN2CCCCC2)cc1 | 2 | 0.2 | 0.3
CCN(CC)CC/N=c1\cc2n(-c3ccc(Cl)cc3)c3ccccc3nc-2cc1Nc1ccc(Cl)cc1 | 12 | 0.6 | 0.6
Cc1ccc(Nc2cc3nc4ccccc4n(-c4ccc(C)cc4)c-3c/c2=N\CC(C)C)cc1 | 100 | 2 | 3
Clc1ccc(Nc2cc3nc4ccccc4n(-c4ccc(Cl)cc4)c-3c/c2=N\CCCN2CCOCC2)cc1 | 12 | 0.5 | 0.4
CCCC/N=c1\cc2n(-c3ccccc3)c3ccccc3nc-2cc1Nc1ccccc1 | 20 | 3 | 3
N=c1cc2n(-c3ccc(Cl)cc3)c3ccccc3nc-2cc1Nc1ccc(Cl)cc1 | 40 | 3 | 3
CC(C)C(C)/N=c1\cc2n(-c3ccc(Cl)cc3)c3ccccc3nc-2cc1Nc1ccc(Cl)cc1 (stereo not drawn) | 30 | 3 | 4
